An excerpt weighted towards active compounds, which were near 2.7% of everything screened.
PAFAH2 FP inh: PAFAH2 (human) inhibition | recombinant PAFAH2, FP-rhodamine activity probe, fluorescence polarization | inhibition, % at 3.39 µM | hit rate 0.99% among 340,000;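 active means inhibition above the mean over all tested compounds plus 3 SD, cut at about 30% in these data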;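 further: inhibitors block probe labeling of enzyme so polarization drops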
PAFAH1B3 FP inh: PAFAH1B3 (human) inhibition; Q15102; recombinant PAFAH1B3, FP-rhodamine probe, fluorescence polarization; inhibition, % at 3.39 µM; hit rate 0.28% among 340,000;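 active means inhibition above the screen-wide average of all tested compounds plus 3 SD, cut at about 25% in these data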
pPAFAH inh: pPAFAH (human) enzyme inhibition; Q13093; recombinant pPAFAH, FP-rhodamine probe fluorescence polarization; inhibition, % at 3.39 µM; hit rate 1.5% among 330,000; AID 463082;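 active means inhibition above the mean inhibition across the screen plus 3 SD, cut at about 25% in these data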;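 further: inhibitors block binding of the rhodamine activity-based probe so polarization drops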
Target sequence (Q13093 whole entry, looked up): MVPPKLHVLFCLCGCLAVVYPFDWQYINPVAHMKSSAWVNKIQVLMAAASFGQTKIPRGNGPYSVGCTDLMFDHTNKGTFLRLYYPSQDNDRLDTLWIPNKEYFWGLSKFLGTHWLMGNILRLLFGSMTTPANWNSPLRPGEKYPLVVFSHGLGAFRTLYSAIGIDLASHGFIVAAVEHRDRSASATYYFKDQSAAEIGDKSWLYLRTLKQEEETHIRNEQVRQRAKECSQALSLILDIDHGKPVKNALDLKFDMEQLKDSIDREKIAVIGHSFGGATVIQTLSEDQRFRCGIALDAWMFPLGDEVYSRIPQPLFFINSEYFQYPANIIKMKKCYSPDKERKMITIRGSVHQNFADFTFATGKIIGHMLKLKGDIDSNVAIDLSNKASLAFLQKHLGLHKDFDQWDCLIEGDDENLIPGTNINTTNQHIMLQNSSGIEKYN
ASAP1 inh: blocks human ASAP1-stimulated Arf1 GTP hydrolysis; Q9ULH1; GDP FP detection; inhibition, % at 16.5 µM; hit rate 0.19% among 360,000; in the data active means inhibition above about 25%
PAFAH1B2 FP inh: PAFAH1B2 (human) inhibition | P68402 | recombinant PAFAH1B2, FP-rhodamine activity probe, fluorescence polarization | inhibition, % at 3.39 µM | hit rate 1.2% among 340,000 | AID 492953;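 active means inhibition above the mean of all tested compounds plus 3 SD, cut at about 24% in these data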
ARFGAP1 inhibitor: inhibitors of rat ARFGAP1 | Arfgap1-stimulated ARF1 GTP hydrolysis, GDP FP detection | inhibition, % at 16.5 µM | hit rate 0.26% among 360,000 | AID 651572;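 active means inhibition above a per-plate limit, mean inhibition of low control wells plus 3 SD, cut at about 25% in these data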
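Replicates: Single well per compound | Assay system: Truncated rat Arfgap1 GAP domain | Control set: No-Arfgap1 wells (100%) versus DMSO full-reaction wells (0%) | Times: Enzyme reaction 120 min at 25 °C after 20 min preincubation | Reagent: Human ARF1(Δ1-17)-GTP substrate | Measured by: Tracer-displacement fluorescence polarization with EDTA stop, 620/688 nm | Measure: Percent inhibition of Arfgap1-stimulated GTP hydrolysis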
PAFAH2 FP conf: confirmation of human PAFAH2 inhibitors | shares compounds with PAFAH2 FP inh | recombinant PAFAH2, FP-rhodamine activity probe, fluorescence polarization | inhibition, % at 3.39 µM | hit rate 65% among 2,300 | AID 493030;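 active means mean inhibition over three repeats above a set limit taken from the earlier primary screen, cut at about 30% in these data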;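 further: inhibitor blocks binding of rhodamine activity probe so polarization falls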
A number is an active result; n = inactive; x = no result given.

SMILES	PAFAH2 FP inh	PAFAH1B3 FP inh	pPAFAH inh	ASAP1 inh	PAFAH1B2 FP inh	ARFGAP1 inhibitor	PAFAH2 FP conf
Cc1onc(-c2ccccc2)c1-c1nc2ccccc2c(=O)o1	63	n	n	n	n	n	60
O=C(OCc1nnc(-c2ccc(Cl)cc2)o1)c1ccc(O)cc1	74.5	n	n	n	n	n	68.1
CC(=O)Nc1sc(NC(=O)c2ccco2)nc1-c1cccs1	n	n	n	n	n	n	x
CN(C)c1ccc(/C=N/NC(=S)NCc2ccccc2)cc1	n	n	n	n	n	n	x
COc1ccccc1CNC(=O)COC(=O)C1CC1	n	n	n	n	n	n	x
CC(C)NC(=O)COC(=O)c1ccc(NS(=O)(=O)c2ccc3c(c2)OCCO3)cc1	51	n	n	n	n	n	43
O=C(COC(=O)c1cc[n+]([O-])cc1)Nc1ccc(SC(F)F)cc1	n	n	n	n	n	n	x
COCCCNC(=O)C[C@H]1C[C@@]2(C(=O)OC)C(=C[C@H](C3CCCC3)O[C@@H]2C)N(Cc2ccccc2)C1=O	x	x	x	n	x	n	x
CCCCC1=NN2C(=N)CC(=O)N=C2S1	33	n	n	n	n	n	n
Nc1ncnc(N)c1NC(=O)c1ccccc1	x	x	x	n	x	n	x
Cc1oc(-c2ccccc2)nc1C(=O)Nc1nccs1	32	n	n	n	n	n	n
O=C(NCc1ccccc1)[C@H]1CCCN1C(=O)[C@H]1CCCN1C(=O)c1ccc(F)cc1F	x	x	x	n	x	n	x
O=C(OCc1nnc(-c2cccs2)o1)c1cccnc1Cl	n	n	n	n	n	n	x
Nc1nc(SCC(=O)Nc2ccc(Cl)cc2)[nH]c(=O)c1-c1ccccc1	n	n	n	n	n	n	x
COc1ccc2oc(C(=O)OCC(=O)NC(C)(C#N)C3CC3)c(C)c2c1 (stereo not drawn)	47	n	n	n	n	n	41
COc1ccc(NC(=O)CSc2ncccn2)cc1S(=O)(=O)N1CCCCC1	n	n	n	n	n	n	x
CCN(CC)S(=O)(=O)c1ccc(O)c(C(=O)OCC(=O)N2CCCc3ccccc32)c1	x	x	x	n	x	n	x
CN(C(=O)c1ccccc1C(=O)OCC(=O)Nc1ccccc1)c1ccccc1	78	n	n	n	n	n	77
O=C(COC(=O)c1ccc(Cl)nc1)Nc1ccc(S(=O)(=O)N2CCCC2)cc1	n	n	n	n	n	n	x
COC(=O)c1cc(NS(=O)(=O)c2cccs2)cc(NS(=O)(=O)c2cccs2)c1	32	n	x	n	n	n	n
CC/C(=N/OC(=O)c1cccc(C)c1)C(=O)c1cccs1	37	n	n	n	n	n	n
COc1ccc(C(=O)OCC(=O)NC2CC2)cc1F	49	n	n	n	n	n	31
O=C1c2ccccc2-n2c1nc1ccccc1c2=O	32	n	n	n	n	n	n
Cc1ncsc1CCC(=O)N1CCCC(C(=O)c2ccc3c(c2)OCO3)C1 (stereo not drawn)	n	n	n	n	n	n	x
CCCCOc1ccc(N2C(=O)C(C)CNC2=S)cc1 (stereo not drawn)	n	n	x	n	n	n	x
SMILES	PAFAH2 FP inh	PAFAH1B3 FP inh	pPAFAH inh	ASAP1 inh	PAFAH1B2 FP inh	ARFGAP1 inhibitor	PAFAH2 FP conf
Cc1ccc(CN2CC=CCS2(=O)=O)cc1	x	x	x	n	x	n	x
CCOc1ncccc1C(=O)OCc1nnc(-c2ccccc2)o1	47.1	n	n	n	n	n	45.1
CCOc1ccc(NC(=O)CC2C(=O)N(c3ccccc3)C(=O)N2CCc2cccs2)cc1 (stereo not drawn)	n	n	n	n	n	n	x
O=C(COC(=O)c1ccc(Cl)nc1)Nc1cc(S(=O)(=O)N2CCCCC2)ccc1Cl	38	n	n	n	n	n	n
COc1cc2c(c(OC)c1OC)CC(c1ccccc1)=C(c1ccccc1)CC2NC(=O)C(F)(F)F (stereo not drawn)	x	x	x	n	x	n	x
C/C(=N/OC(=O)c1ccc(C)cc1)c1cccs1	70	n	n	n	n	n	52
COc1ccc(/C=C/C(=O)OCC(=O)NCc2ccccc2)cc1OC	50	n	n	n	n	n	47
Cc1c(-c2ccccc2)nnn1-c1ccc(F)c(Cl)c1	x	x	x	n	x	n	x
CCN(CC)c1ccc(C(=O)OCC(=O)N(C)Cc2ccccc2)cc1	48	n	n	n	n	n	36
C[n+]1c(-c2ccccc2)cc2c(=Cc3ccccc3)c3ccccc3n21	59	n	x	n	n	n	n
